Results on 4 compounds are retold here after ChEMBL document CHEMBL1287779, “Indium(III) chloride catalyzed three-component coupling reaction: a novel synthesis of 2-substituted aryl(indolyl)kojic acid derivatives as potent antifungal and antibacterial agents” (2010).

Holding throughout (assay type): functional
Test [1] has as its system Candida albicans. In words: Antifungal activity against Candida albicans MTCC 227 assessed as zone of inhibition at 150 ug by agar well diffusion method. The note with it: read-out: IZ. In outline: (§1)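 Agar well diffusion on potato dextrose agar. Plates were spread with 0.5 mL of a week-old culture of the test organism, and 6 mm wells were cut with a cork borer. Compounds were dissolved in DMSO at different concentrations and added to the wells, with controls included. Plates were held at 27 °C for 48 h, and inhibition zone diameters were read in mm. Three to four replicates per treatment.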

The test system of test [2] is Diutina rugosa. In words: Antifungal activity against Candida rugosa NCIM 3462 assessed as zone of inhibition at 100 ug by agar well diffusion method. The note with it: read-out: IZ. In outline:
as §1
In general terms: Agar diffusion results depend on both activity and mobility in agar.

The test system of another test is Escherichia coli. In words: Antibacterial activity against Escherichia coli MTCC 443 by broth dilution method. In outline: (§2)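 MIC determined by broth dilution following NCCL standards. Penicillin and streptomycin were tested in parallel under identical conditions.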
Test [3] concerns Saccharomyces cerevisiae. In words: Antifungal activity against Saccharomyces cerevisiae MTCC 36 assessed as zone of inhibition at 100 ug by agar well diffusion method. The note with it: read-out: IZ. In outline:
as §1

For another test, the system named is Bacillus subtilis. Description: Antibacterial activity against Bacillus subtilis MTCC 441 by broth dilution method. A digest of the protocol: as §2
(In broth dilution the organism is exposed to a series of concentrations in liquid medium.)

Test [4] deals with Aspergillus niger. Description: Antifungal activity against Aspergillus niger MTCC 282 assessed as zone of inhibition at 100 ug by agar well diffusion method. Particulars: read-out: IZ. A digest of the protocol:
as §1

Test [5] concerns Rhizopus arrhizus. In words: Antifungal activity against Rhizopus oryzae MTCC 262 assessed as zone of inhibition at 150 ug by agar well diffusion method. Particulars: read-out: IZ. A digest of the protocol:
as §1

The test system of test [6] is Staphylococcus epidermidis. In words: Antibacterial activity against Staphylococcus epidermidis MTCC 2639 by broth dilution method. A digest of the protocol: as §2
The subject of test [7] is Rhizopus arrhizus. Description: Antifungal activity against Rhizopus oryzae MTCC 262 assessed as zone of inhibition at 100 ug by agar well diffusion method. The note with it: read-out: IZ. In outline: as §1
Another test has as its system Klebsiella pneumoniae. In words: Antibacterial activity against Klebsiella pneumoniae MTCC 618 by broth dilution method. A digest of the protocol: as §2
Test [8] has as its system Saccharomyces cerevisiae. In words: Antifungal activity against Saccharomyces cerevisiae MTCC 36 assessed as zone of inhibition at 150 ug by agar well diffusion method. The note with it: read-out: IZ. In outline: as §1
A further test deals with Pseudomonas aeruginosa. In words: Antibacterial activity against Pseudomonas aeruginosa MTCC 741 by broth dilution method. A digest of the protocol:
as §2

The next test relates to Staphylococcus aureus. Description: Antibacterial activity against Staphylococcus aureus MTCC 96 by broth dilution method. A digest of the protocol: as §2
For test [9], the system named is Aspergillus niger. Description: Antifungal activity against Aspergillus niger MTCC 282 assessed as zone of inhibition at 150 ug by agar well diffusion method. The note with it: read-out: IZ. In outline: as §1
The subject of test [10] is Candida albicans. Description: Antifungal activity against Candida albicans MTCC 227 assessed as zone of inhibition at 100 ug by agar well diffusion method. The note with it: read-out: IZ. In outline:
as §1

Test [11] concerns Diutina rugosa. In words: Antifungal activity against Candida rugosa NCIM 3462 assessed as zone of inhibition at 150 ug by agar well diffusion method. Particulars: read-out: IZ. A digest of the protocol:
as §1

What is called MIC is the lowest concentration found to suppress growth. High values mean a need for much substance, low ones inhibition by little substance.

≈ marks a conversion by molar mass, not a printed value.

As to `Cc1[nH]c2ccccc2c1C(c1ccc2ccccc2c1)c1oc(CO)cc(=O)c1O` (centres undefined), the zone of inhibition at 150 µg/disc with Candida albicans [1], with Rhizopus arrhizus [5], with Saccharomyces cerevisiae [8], in the test with Aspergillus niger [9] and with Diutina rugosa [11] was 0 mm each time. Further, the zone of inhibition at 100 µg/disc in the test with Diutina rugosa [2], in the test with Saccharomyces cerevisiae [3], with Aspergillus niger [4], in the test on Rhizopus arrhizus [7] and in the test with Candida albicans [10] was 0 mm in each case. The minimal inhibitory concentration (MIC) (against Escherichia coli; in the test on Bacillus subtilis; in [6]; in the test on Klebsiella pneumoniae; against Pseudomonas aeruginosa; against Staphylococcus aureus) was 150 µg/mL (≈ 365 µM) each time.
Regarding `COc1ccc(C(c2oc(CO)cc(=O)c2O)c2c[nH]c3ccccc23)cc1` (centres undefined), the zone of inhibition at 150 µg/disc with Candida albicans [1] stood at 0 mm; in the test on Rhizopus arrhizus [5], 0 mm; in the test with Saccharomyces cerevisiae [8] it was 0 mm; in the test with Aspergillus niger [9], 0 mm; in the test on Diutina rugosa [11], 9 mm. Besides, the zone of inhibition at 100 µg/disc in the test with Diutina rugosa [2] is 6 mm; in the test on Saccharomyces cerevisiae [3] it was 0 mm; in the test with Aspergillus niger [4] it was 0 mm; in the test with Rhizopus arrhizus [7], 0 mm; in the test on Candida albicans [10] it was 0 mm. Moreover, the minimum inhibitory concentration (MIC) in the test with Escherichia coli came out at 150 µg/mL (≈ 397 µM); against Bacillus subtilis it was 150 µg/mL (≈ 397 µM); in [6], 18.8 µg/mL (≈ 49.7 µM); in the test on Klebsiella pneumoniae, 75 µg/mL (≈ 199 µM); with Pseudomonas aeruginosa it was 75 µg/mL (≈ 199 µM); against Staphylococcus aureus, 37.5 µg/mL (≈ 99.4 µM).
Regarding `COc1cc(C(c2oc(CO)cc(=O)c2O)c2c(C)[nH]c3ccccc23)ccc1O` (centres undefined), the zone of inhibition at 150 µg/disc in the test with Candida albicans [1], in the test with Rhizopus arrhizus [5], in the test on Saccharomyces cerevisiae [8], with Aspergillus niger [9] and in the test with Diutina rugosa [11] was 0 mm each time. Further, the zone of inhibition at 100 µg/disc in the test with Diutina rugosa [2], in the test with Saccharomyces cerevisiae [3], in the test with Aspergillus niger [4], with Rhizopus arrhizus [7] and with Candida albicans [10] was 0 mm in each case. Moreover, the minimal inhibitory concentration (MIC) (in the test on Escherichia coli; with Bacillus subtilis; in [6]; in the test on Klebsiella pneumoniae; against Pseudomonas aeruginosa; with Staphylococcus aureus) was 150 µg/mL (≈ 368 µM) each time.
`O=c1cc(CO)oc(C(c2ccccc2O)c2c(-c3ccccc3)[nH]c3ccccc23)c1O` (centres undefined): the zone of inhibition at 150 µg/disc with Candida albicans [1] stood at 14 mm; in the test with Rhizopus arrhizus [5], 0 mm; with Saccharomyces cerevisiae [8] it was 16 mm; with Aspergillus niger [9], 0 mm; in the test on Diutina rugosa [11] it was 0 mm. The zone of inhibition at 100 µg/disc came to 0 mm in the test on Diutina rugosa [2]; 12 mm in the test with Saccharomyces cerevisiae [3]; 0 mm in the test on Aspergillus niger [4]; 0 mm with Rhizopus arrhizus [7]; 10 mm with Candida albicans [10]. The MIC against Escherichia coli came out at 37.5 µg/mL (≈ 85.3 µM); against Bacillus subtilis, 150 µg/mL (≈ 341 µM); in test [6], 150 µg/mL (≈ 341 µM); against Klebsiella pneumoniae it was 75 µg/mL (≈ 171 µM); in the test on Pseudomonas aeruginosa, 18.8 µg/mL (≈ 42.7 µM); in the test with Staphylococcus aureus, 4.68 µg/mL (≈ 10.6 µM).
